Measurements: PMC6422158 (Clinical cancer research : an official journal of the …, 2018)

Tests used:
[1] = system: patients with advanced cancer; experiment: Phase I safety and tolerability; assay type: in vivo
[2] = Plasma pharmacokinetics of LY2940680 and LSN3185556 in patients; assay type: in vivo, human
Procedure, shortened: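 Oral dosing was once daily in the morning, 50–600 mg, on 28-day cycles. About 4 mL blood was drawn into EDTA tubes over a 24-h sampling schedule. Parent and metabolite in plasma were quantified by validated LC/MS. Noncompartmental analysis gave Cmax, tmax, AUC0–24, t1/2, Vd/F and CL/F. Accumulation ratio was from AUC0–24, days 1 vs 15, reported as geometric means with %CV.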

Gli1 mRNA = Gli1 mRNA expression in skin biopsies; assay type: in vivo, human; conditions: overall, all doses 50-600 mg QD; interquartile range 80.9%−95.7%
Procedure, shortened: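 Normal skin biopsies taken predose, cycle 1 day 15 and cycle 2 day 1 from patients on oral QD dosing (28-day cycles). Post-dose samples were taken 2 h after dosing in escalation, and 24 h after the cycle 2 day 1 dose in confirmation/expansion. GLI1 was measured by RT-PCR, normalised to RPLP0, and % inhibition was derived by 2−ΔΔCT and summarised by dose level.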

advanced cancer = experiment: Tumor response per RECIST 1.1, all patients on therapy; assay type: in vivo, human; conditions: 84 patients on therapy
Procedure, shortened: (§1)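 Response was assessed by RECIST 1.1 plus investigator assessment. Best response required two CR determinations (or two PR-or-better) before progression. Confirmation used the same radiologic method repeated at least 4 weeks after the initial response. ORR was CR+PR among all patients dosed at least once. Clinical benefit was CR+PR+SD among dosed patients with a measurable lesion.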

[3] = system: locally advanced/metastatic basal cell carcinoma; experiment: Tumor response per RECIST 1.1, BCC patients; assay type: in vivo, human
Procedure, shortened: as §1

in vitro = in vitro ADME; conditions: human, plasma
human serum albumin = human serum albumin (Homo sapiens, UniProt P02768); experiment: In vitro binding to human serum albumin; assay type: in vitro ADME
Chain of human serum albumin (P02768 25-609): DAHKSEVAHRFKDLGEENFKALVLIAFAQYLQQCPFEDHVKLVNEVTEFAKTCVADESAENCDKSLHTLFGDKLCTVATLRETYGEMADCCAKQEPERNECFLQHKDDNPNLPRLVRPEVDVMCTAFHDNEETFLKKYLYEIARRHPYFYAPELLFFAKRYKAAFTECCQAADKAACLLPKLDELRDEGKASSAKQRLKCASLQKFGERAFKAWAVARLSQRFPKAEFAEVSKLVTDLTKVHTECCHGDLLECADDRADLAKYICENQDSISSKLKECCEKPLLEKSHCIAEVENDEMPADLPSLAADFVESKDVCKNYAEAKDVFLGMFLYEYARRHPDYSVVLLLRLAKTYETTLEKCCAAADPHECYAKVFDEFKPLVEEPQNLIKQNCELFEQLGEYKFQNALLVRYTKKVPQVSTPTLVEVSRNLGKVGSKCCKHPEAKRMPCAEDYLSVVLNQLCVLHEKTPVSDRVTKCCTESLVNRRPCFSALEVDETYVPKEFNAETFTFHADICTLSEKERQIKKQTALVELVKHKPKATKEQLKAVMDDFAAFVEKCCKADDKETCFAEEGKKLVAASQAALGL

CYP3A4 = CYP3A4 (Homo sapiens, UniProt P08684); experiment: In vitro metabolism by CYP3A4; assay type: in vitro ADME; conditions: in vitro data
Chain of CYP3A4 (P08684 whole entry): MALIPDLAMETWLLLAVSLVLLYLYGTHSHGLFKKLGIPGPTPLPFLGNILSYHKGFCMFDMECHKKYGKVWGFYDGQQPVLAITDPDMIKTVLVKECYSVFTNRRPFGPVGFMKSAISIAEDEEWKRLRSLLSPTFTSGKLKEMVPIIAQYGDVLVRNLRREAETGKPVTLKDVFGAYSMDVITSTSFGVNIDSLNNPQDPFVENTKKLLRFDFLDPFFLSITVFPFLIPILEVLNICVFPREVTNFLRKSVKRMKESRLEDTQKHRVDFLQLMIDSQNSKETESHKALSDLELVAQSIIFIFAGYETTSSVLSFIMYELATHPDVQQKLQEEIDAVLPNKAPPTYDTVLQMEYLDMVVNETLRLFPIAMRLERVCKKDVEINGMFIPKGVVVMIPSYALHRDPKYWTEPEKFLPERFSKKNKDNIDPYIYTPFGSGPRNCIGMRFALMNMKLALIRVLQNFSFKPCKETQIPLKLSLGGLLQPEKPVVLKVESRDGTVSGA

[4] = system: human Smo (hSmo) receptor; conditions: cited from earlier work
[5] = cited from earlier work
[6] = at doses above 400 mg; first human dose trial; ref 19−22; cited from earlier work
advanced BCC = conditions: human, in vivo; cited from earlier work
[7] = BCC, prior Hh therapy including vismodegib and sonidegib

## CN(C(=O)c1ccc(F)cc1C(F)(F)F)C1CCN(c2nnc(-c3ccnn3C)c3ccccc23)CC1 [LY2940680, taladegib]
[1]; human, in vivo
  AE resulting in dose reductions: decreased appetite: 3
  AE resulting in dose reductions: dysgeusia: 3
  AE resulting in dose reductions: fatigue: 8
  AE resulting in dose reductions: muscle spasms: 8
  AE resulting in dose reductions: nausea: 3
  AE resulting in dose reductions: weight decreased: 3
  Patients who discontinued treatment because of AE: 10
  Patients with SAEs: 22 patients
  Patients with at least 1 dose reduction: 16 patients
[1]; human, in vivo, 1 cycle
  Patients with DLTs: 4 patients
[1]; human, in vivo, 22 day
  DLT observed: grade 3 hyponatremia
[1]; oral QD, 3+3 dose escalation 50 to 600 mg
  Maximum tolerable dose (MTD): 400 mg
[2]; LY2940680, between days 1 and 15, QD, range 0.7−4.8, 39% CV
  Accumulation ratio based on AUC0–24: approximately 2
[2]; QD dosing
  Steady state attained: cycle 2, day 1
[2]; after multiple doses
  Dose proportionality of Cmax and AUC0–24: did not suggest any large deviation from dose proportionality
[2]; after single- and multiple-dose oral administrations
  Time to reach Cmax: approximately 3 hours
[2]; human, in vivo
  PK variability on exposure: approximately 70%
[2]; human, plasma, po
  Vd/F: 235 L
[2]; oral, 70% CV
  CL/F (geometric mean): 8.2 L/h
Gli1 mRNA
  Gli1 inhibition in normal skin (median): 92.3%
Advanced cancer
  Best response of SD: 26 (30.9%) patients (%)
  Best response of progressive disease: 24 (28.6%) patients (%)
  Confirmed CR: 5 (5.9%) patients (%)
  Confirmed PR: 16 (19.0%) patients (%)
  Patients with a response: 22 (26.2%) patients (%)
  Unconfirmed PR: 1 (1.2%) patients (%)
[3]; 16 BCC patients requiring dose reductions
  Best overall response of CR or PR: 9 (56.3%) patients (%)
[3]; 47 BCC patients
  Best overall response of CR or PR: 22 (46.8%) patients (%)
  Best response of progressive disease: 1 patient
[3]; 47 BCC patients (twenty-one patients)
  Best response of SD: 44.7%
[3]; 47 BCC patients, based on nontarget lesions
  Best response of non-CR nonprogressive disease: 1 patient
[3]; BCC
  Responses in Hh treatment-naïve patients: 68.8%
  Responses in Hh treatment-naïve patients (responders/patients): 11/16
[3]; BCC expansion phase (n = 40), 400 mg QD, 95% CI 7.62−17.54
  Estimated median PFS: 12.0 months
[3]; BCC patients (n = 47), 95% CI 32.1%−61.9%
  Estimated response rate: 46.8%
[3]; BCC patients, 95% CI 82.5%−98.7%
  Disease control rate: 93.6%
[3]; [7]
  Responses in patients previously treated with Hh therapy: 35.5%
  Responses in patients previously treated with Hh therapy (responders/patients): 11/31
[3]; Hh-inhibitor treatment–naïve locally advanced BCC, 50 mg QD, PR
  Duration of sustained response, single patient: 8.3 months
[3]; number of the 16 BCC patients requiring dose reductions
  Confirmed CR: 3
[3]; number of the 47 BCC patients
  Confirmed CR: 5
  Confirmed PR: 16
  Unconfirmed PR: 1
In vitro
  fraction unbound: 0.056
Human serum albumin; 1 to 10 μmol/L
  Concentration dependence of binding to human serum albumin: no apparent concentration-dependent binding
Human serum albumin; tested with human serum albumin and human α−1-acid glycoprotein
  Predominant plasma-binding protein: Human serum albumin
CYP3A4
  Fraction metabolized by CYP3A4: 100%
[4]
  Binding to hSmo receptor: competitively inhibits binding of an hSmo agonist

## Cc1c(C(=O)Nc2ccc(N3C[C@@H](C)O[C@@H](C)C3)nc2)cccc1-c1ccc(OC(F)(F)F)cc1 [sonidegib]
[5]
  Bound to plasma protein: over 99%
[6]
  PK linearity: nonlinear PK
Advanced BCC
  Efficacy in advanced BCC patients previously treated with vismodegib: not efficacious
